Published values gathered from unrelated publications.
Each line is one published result; the experiments were not run side by side.
ST14: Suppressor of tumorigenicity 14 protein (ST14, Homo sapiens, UniProt Q9Y5Y6)
CDK2 with cyclin A2: Cyclin-dependent kinase 2, with cyclin A2 (CDK2, Homo sapiens, UniProt P24941)

SMILES | target | assay | conditions | measurement | value
CNc1ncc2c(/C=C/C(=O)N3CCC(OC)CC3)nn(Cc3cccc(C(F)(F)F)c3)c2n1 | Cyclin-dependent kinase 8, with cyclin C (CDK8, Homo sapiens, UniProt P49336) | enzyme activity, inhibitor, radiometric | 1 µM | remaining activity | 105%
CC[C@@H](C)[C@H](NC(=O)[C@H](Cc1cscn1)NC(=O)CCc1ccccc1)C(=O)N[C@@H](CCCNC(=N)N)C(=O)c1nc2ccccc2s1 | ST14 | enzyme activity, inhibitor | 0.1 µM | remaining activity | 4%
CC(=O)Nc1c(N)nc(SCC(=O)NN)[nH]c1=O | CDK2 with cyclin A2 | enzyme activity, inhibitor | 10 nM | inhibition | 22.9%
N=C(N)NCCC[C@H](NC(=O)[C@@H](NC(=O)[C@H](Cc1cscn1)NC(=O)CCc1ccccc1)C(c1ccccc1)c1ccccc1)C(=O)c1nc2ccccc2s1 | ST14 | enzyme activity, inhibitor | 0.1 µM | remaining activity | 76%
CNC(=O)c1cc(Oc2ccc(NC(=O)Nc3ccc(Cl)c(C(F)(F)F)c3)cc2)ccn1 | CDK2 with cyclin A2 | enzyme activity, inhibitor | 1 µM | inhibition | 81.4%
Cc1cc([C@@H](C)Nc2ccccc2C(=O)O)c2nc(N3CCC(F)(F)CC3)c(C#N)c(=O)n2c1 | Serine/threonine-protein kinase pim-1 (PIM1, Homo sapiens, UniProt P11309) | binding, competition with immobilised ligand | 10 µM | remaining binding | 100%
COc1cc(-c2cncc3c2CN(C)Cc2cc(N4CCNCC4)ccc2-3)cc(OC)c1OC | Protein kinase C eta type (PRKCH, Homo sapiens, UniProt P24723) | enzyme activity, inhibitor | 1 µM | remaining activity | 115%
C=CC(=O)N1CCC(COCC(=O)N2CCN(c3nc(-c4cnc(N)nc4C(F)F)nc(N4CCOC[C@@H]4C)n3)CC2)CC1 | ALK tyrosine kinase receptor (ALK, Homo sapiens, UniProt Q9UM73, C1156Y) | binding, competition with immobilised ligand | 1 µM | remaining binding | 79%
N=C(N)NCCC[C@H](NC(=O)[C@H](Cc1ccc(-c2ccccc2)cc1)NC(=O)[C@H](Cc1cscn1)NC(=O)CCc1ccccc1)C(=O)c1nc2ccccc2s1 | ST14 | enzyme activity, inhibitor | 0.1 µM | remaining activity | 30%
CC(=O)Nc1c(N)nc(SCC(=O)N/N=C/c2ccc([N+](=O)[O-])cc2)[nH]c1=O | CDK2 with cyclin A2 | enzyme activity, inhibitor | 0.1 µM | inhibition | 37.6%
